From ChEMBL document CHEMBL2440116, “Structure-activity relationships of 2-aminothiazoles effective against Mycobacterium tuberculosis” (Bioorg Med Chem, 2013)
Values after ≈ are worked out from the molar mass of the structure shown.

Experiments:
[1] = Therapeutic index, ratio of EC50 for african green monkey Vero cells to MIC for Mycobacterium tuberculosis H37Rv; format: cell-based; conditions: read-out: TI
Liver = assay: Half life in CD-1 mouse liver microsomes; format: ADME, Microsome
How it was run: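 CD-1 mouse liver microsomes; compound from 2 mM DMSO stock in 0.1 M sodium phosphate pH 7.4 with NADPH, preincubated 5 min at 37 °C before microsomes added. Aliquots taken at 0–60 min and quenched with ice-cold acetonitrile, run in duplicate. Minus-NADPH control sampled at 0 and 60 min. Remaining parent measured by isocratic C8 HPLC with UV at 220 nm.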

Vero = assay: Cytotoxicity against african green monkey Vero cells after 72 hrs by MTT assay; format: cell-based; conditions: Chlorocebus sabaeus
How it was run: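 Vero (CCL-81) cells in MEM with 10% FBS, penicillin-streptomycin and Glutamax, seeded at 3.0×10⁴ per well and left to adhere overnight. Compounds added from DMSO at final 100–0.16 μM, triplicate, for 72 h at 37 °C, 4.5% CO2. Then MTT 1.0 mg/mL in phenol-red-free RPMI for 3 h, formazan dissolved in isopropanol, A570 minus A690. Viability taken relative to DMSO control; EC50 from dose-response curves.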

[2] = test system: Mycobacterium tuberculosis; assay: Antitubercular activity against Mycobacterium tuberculosis H37Rv in Middlebrook 7H9 broth with glucose after 7 to 14 days by broth microdilution method; format: functional
How it was run: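 Broth microdilution of H37Rv in 7H9 with 0.8 g/L NaCl, 5 g/L BSA fraction V, 4 g/L glucose and 0.05% Tyloxapol. Run in quadruplicate from DMSO stocks with DMSO controls; isoniazid positive control.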

[3] = test system: Mycobacterium tuberculosis; assay: Antitubercular activity against Mycobacterium tuberculosis H37Rv in Middlebrook 7H9 broth with butyrate after 7 to 14 days by broth microdilution method; format: functional
[4] = test system: Mycobacterium tuberculosis; assay: Antitubercular activity against Mycobacterium tuberculosis H37Rv in GAST media with glycerol and alanine after 7 to 14 days by broth microdilution method; format: functional
[5] = Solubility of the compound; format: physicochemical
Liver microsomes [6] = assay: Half life in human liver microsomes; format: ADME, Microsome
Liver microsomes [7] = assay: Drug metabolism in human liver microsomes; format: ADME, Microsome

SMILES | selectivity ratio [1] | t1/2 (Liver) | EC50 (Vero) | MIC99 [2] | MIC99 [3] | MIC99 [4] | solubility [5] | t1/2 (Liver microsomes [6]) | Drug metabolism (Liver microsomes [7])
Cc1cccc(C(=O)Nc2nc(-c3ccccn3)cs2)c1 | 11 | 6.7 min | 4.1 µM | 0.19 µM (≈ 0.0561 µg/mL) | 0.049 µM (≈ 0.0145 µg/mL) | 0.049 µM (≈ 0.0145 µg/mL) | – | – | –
O=C(Nc1nc(-c2ccccn2)cs1)c1ccccc1OCc1ccccc1 | – | – | – | > 50 µM | > 50 µM | 50 µM (≈ 19.4 µg/mL) | Insoluble | – | –
O=C(Nc1nc(-c2ccccn2)cs1)c1cccc(Br)c1 | – | 11 min | 16.1 µM | 0.098 µM (≈ 0.0353 µg/mL) | 0.024 µM (≈ 0.00865 µg/mL) | 0.049 µM (≈ 0.0177 µg/mL) | – | – | –
COc1ccc(C(=O)Nc2nc(-c3ccccn3)cs2)cc1 | 24 | 16 min | 9.2 µM | 0.39 µM (≈ 0.121 µg/mL) | 0.19 µM (≈ 0.0592 µg/mL) | 0.098 µM (≈ 0.0305 µg/mL) | – | – | –
O=C(Nc1nc(-c2ccccn2)cs1)c1cccc(Cl)c1 | 30 | 19 min | 7 µM | 0.19 µM (≈ 0.06 µg/mL) | 0.024 µM (≈ 0.00758 µg/mL) | 0.049 µM (≈ 0.0155 µg/mL) | – | 28 min | Active
O=C(Nc1nc(-c2ccccn2)cs1)c1cccc(F)c1F | 18 | – | 7.2 µM | 0.39 µM (≈ 0.124 µg/mL) | 0.19 µM (≈ 0.0603 µg/mL) | 0.098 µM (≈ 0.0311 µg/mL) | – | – | –
O=C(Nc1nc(-c2ccccn2)cs1)c1ccc(Br)cc1 | – | 6.8 min | 4.7 µM | 0.19 µM (≈ 0.0684 µg/mL) | 0.098 µM (≈ 0.0353 µg/mL) | 0.049 µM (≈ 0.0177 µg/mL) | – | – | –
